Key:
Pseudomonas aeruginosa [1] = experiment: Bactericidal activity against Pseudomonas aeruginosa ATCC 9027 assessed as colony forming unit at 10 ug/ml measured at 8 hrs by time kill assay (reference value: 2.7 x 10^8 CFU/ml); format: functional; settings: dose 10 µg/ml
How it was run: (§1)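 Overnight Pseudomonas aeruginosa culture adjusted in Mueller–Hinton broth to about 2.5 × 10⁵ CFU/mL. Compound added at 2.5, 5 or 10 µg/mL, then incubated at 37 °C with shaking (580 rpm) for 22 h. Viable colonies counted on plates at 2, 4, 6, 8 and 22 h. Quantification limit 100 CFU/mL; triplicate.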

Pseudomonas aeruginosa [2] = experiment: Bactericidal activity against Pseudomonas aeruginosa ATCC 9027 assessed as colony forming unit at 5 ug/ml measured at 6 hrs by time kill assay (reference value: 10^8 CFU/ml); format: functional; settings: dose 5 µg/ml; how it was run: as §1
Staphylococcus aureus [3] = experiment: Antibacterial activity against methicillin-resistant Staphylococcus aureus CEMTC 707 assessed as bacterial growth inhibition by CLSI protocol based serial microdilution method; format: functional
Pseudomonas aeruginosa [4] = experiment: Bactericidal activity against Pseudomonas aeruginosa ATCC 9027 assessed as reduction in colony forming unit at 10 ug/ml measured at 22 hrs by time kill assay relative to control; format: functional; design: scale not given: the % may be the effect or the level left; settings: dose 10 µg/ml; how it was run: as §1
Pseudomonas aeruginosa [5] = experiment: Bactericidal activity against Pseudomonas aeruginosa ATCC 9027 assessed as colony forming unit at 10 ug/ml measured at 22 hrs by time kill assay (reference value: 1.7 x 10^9 CFU/ml); format: functional; settings: dose 10 µg/ml; how it was run: as §1
Candida albicans = experiment: Antifungal activity against Candida albicans CEMTC 34 assessed as fungal growth inhibition by CLSI protocol based serial microdilution method; format: functional
How it was run: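 Candida albicans grown in Sabouraud dextrose broth with two-fold serial compound dilutions from water stocks; final inoculum about 5 × 10⁵ CFU/mL. Incubated at 37 °C with orbital shaking (580 rpm). MIC is the lowest concentration preventing growth, by absorbance at 595 nm. MFC is the lowest concentration with no visible growth. Duplicates in two separate experiments.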

[6] = Selectivity index, ratio of CC50 for HEK293T cells assessed as reduction in cell viability measured after 24 hrs by MTT assay to MIC for Citrobacter freundii ATCC 8090 assessed as bacterial growth inhibition by CLSI protocol based serial microdilution method; format: toxicity; settings: human, read-out: Selectivity Index
Staphylococcus aureus [7] = experiment: Antibacterial activity against methicillin-resistant Staphylococcus aureus CEMTC 707 assessed as concentration required to inhibit visible growth by CLSI protocol based serial microdilution method; format: functional
Staphylococcus aureus [8] = experiment: Antibacterial activity against methicillin-resistant Staphylococcus aureus CEMTC 1732 assessed as concentration required to inhibit visible growth by CLSI protocol based serial microdilution method; format: functional
Pseudomonas aeruginosa [9] = experiment: Bactericidal activity against Pseudomonas aeruginosa ATCC 9027 assessed as colony forming unit at 2.5 ug/ml measured at 22 hrs by time kill assay (reference value: 1.7 x 10^9 CFU/ml); format: functional; settings: dose 2.5 µg/ml; how it was run: as §1
Staphylococcus aureus [10] = experiment: Antibacterial activity against methicillin-resistant Staphylococcus aureus CEMTC 675 assessed as concentration required to inhibit visible growth by CLSI protocol based serial microdilution method; format: functional
Pseudomonas aeruginosa [11] = experiment: Bactericidal activity against Pseudomonas aeruginosa ATCC 9027 assessed as reduction in colony forming unit at 10 ug/ml measured at 2 hrs by time kill assay relative to control; format: functional; design: scale not given: the % may be the effect or the level left; settings: dose 10 µg/ml; how it was run: as §1
Staphylococcus aureus [12] = experiment: Antibacterial activity against methicillin-resistant Staphylococcus aureus CEMTC 1733 assessed as concentration required to inhibit visible growth by CLSI protocol based serial microdilution method; format: functional
Staphylococcus aureus [13] = experiment: Bactericidal activity against […] Staphylococcus aureus ATCC 25923 assessed as colony forming unit at 1.25 ug/ml measured at 4 hrs by time kill assay (reference value: 7.8 x 10^6 CFU/ml); format: functional; settings: dose 1.25 µg/ml
How it was run: (§2)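 S. aureus overnight culture was adjusted in MHB to ~8 × 10⁵ CFU/mL. Compound was added and the mixture incubated at 37 °C with shaking (580 rpm) for 22 h. Aliquots were plated for colony counts at 2, 4, 6, 8 and 22 h, with a quantification limit of 100 CFU/mL. Runs were done in triplicate.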

Staphylococcus aureus [14] = experiment: Antibacterial activity against methicillin-resistant Staphylococcus aureus CEMTC 1732 assessed as bacterial growth inhibition by CLSI protocol based serial microdilution method; format: functional
Staphylococcus aureus [15] = experiment: Antibacterial activity against methicillin-resistant Staphylococcus aureus CEMTC 1695 assessed as concentration required to inhibit visible growth by CLSI protocol based serial microdilution method; format: functional
[16] = Cytotoxicity against human MCF7 cells assessed as reduction in cell viability measured after 24 hrs by MTT assay; format: cell-based
How it was run: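 HEK293T or MCF-7 cells in IMDM with 10% FBS, seeded at 20,000 per well and grown overnight. Compounds at […] in fresh medium for 24 h at 37 °C, 5% CO₂. MTT then added for 4 h, precipitate dissolved overnight in SDS-HCl, absorbance read at 570 nm. Viability expressed relative to untreated cells, giving CC₅₀. Duplicate wells, at least two independent repeats.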

Pseudomonas aeruginosa [17] = experiment: Bactericidal activity against Pseudomonas aeruginosa ATCC 9027 assessed as reduction in colony forming unit at 10 ug/ml measured at 8 hrs by time kill assay relative to control; format: functional; design: scale not given: the % may be the effect or the level left; settings: dose 10 µg/ml; how it was run: as §1
Proteus vulgaris [18] = experiment: Antibacterial activity against Proteus vulgaris ATCC 6380 assessed as concentration required to inhibit visible growth by CLSI protocol based serial microdilution method; format: functional
Proteus vulgaris [19] = experiment: Antibacterial activity against Proteus vulgaris ATCC 6380 assessed as bacterial growth inhibition by CLSI protocol based serial microdilution method; format: functional
[20] = Selectivity index, ratio of CC50 for HEK293T cells assessed as reduction in cell viability measured after 24 hrs by MTT assay to MIC for Enterococcus faecalis ATCC 51299 assessed as bacterial growth inhibition by CLSI protocol based serial microdilution method; format: toxicity; settings: human, read-out: Selectivity Index
Pseudomonas aeruginosa [21] = experiment: Bactericidal activity against Pseudomonas aeruginosa ATCC 9027 assessed as colony forming unit at 2.5 ug/ml measured at 4 hrs by time kill assay (reference value: 1.2 x 10^7 CFU/ml); format: functional; settings: dose 2.5 µg/ml; how it was run: as §1
Staphylococcus aureus [22] = experiment: Antibacterial activity against methicillin-resistant Staphylococcus aureus CEMTC 1695 assessed as bacterial growth inhibition by CLSI protocol based serial microdilution method; format: functional
Pseudomonas aeruginosa [23] = experiment: Bactericidal activity against Pseudomonas aeruginosa ATCC 9027 assessed as colony forming unit at 5 ug/ml measured at 22 hrs by time kill assay (reference value: 1.7 x 10^9 CFU/ml); format: functional; settings: dose 5 µg/ml; how it was run: as §1
Pseudomonas aeruginosa [24] = experiment: Bactericidal activity against Pseudomonas aeruginosa ATCC 9027 assessed as reduction in colony forming unit at 2.5 ug/ml measured at 22 hrs by time kill assay relative to control; format: functional; design: scale not given: the % may be the effect or the level left; settings: dose 2.5 µg/ml; how it was run: as §1
Pseudomonas aeruginosa [25] = experiment: Bactericidal activity against Pseudomonas aeruginosa ATCC 9027 assessed as reduction in colony forming unit at 5 ug/ml measured at 2 hrs by time kill assay relative to control; format: functional; design: scale not given: the % may be the effect or the level left; settings: dose 5 µg/ml; how it was run: as §1
[26] = Selectivity index, ratio of CC50 for HEK293T cells assessed as reduction in cell viability measured after 24 hrs by MTT assay to MIC for Staphylococcus aureus ATCC 25923 assessed as bacterial growth inhibition by CLSI protocol based serial microdilution method; format: toxicity; settings: human, read-out: Selectivity Index
Staphylococcus aureus [27] = experiment: Bactericidal activity against […] Staphylococcus aureus ATCC 25923 assessed as colony forming unit at 1.25 ug/ml measured at 8 hrs by time kill assay (reference value: 2.7 x 10^8 CFU/ml); format: functional; settings: dose 1.25 µg/ml; how it was run: as §2

| SMILES | Activity (Pseudomonas aeruginosa [1]) [CFU/ml] | Activity (Pseudomonas aeruginosa [2]) [CFU/ml] | MIC (Staphylococcus aureus [3]) [µg/mL] | Activity (Pseudomonas aeruginosa [4]) | Activity (Pseudomonas aeruginosa [5]) [CFU/ml] | MIC (Candida albicans) [µg/mL] | selectivity ratio at 24 h [6] | MBC (Staphylococcus aureus [7]) [µg/mL] | MBC (Staphylococcus aureus [8]) [µg/mL] | Activity (Pseudomonas aeruginosa [9]) [CFU/ml] | MBC (Staphylococcus aureus [10]) [µg/mL] | Activity (Pseudomonas aeruginosa [11]) | MBC (Staphylococcus aureus [12]) [µg/mL] | Activity (Staphylococcus aureus [13]) [CFU/ml] | MIC (Staphylococcus aureus [14]) [µg/mL] | MBC (Staphylococcus aureus [15]) [µg/mL] | CC50 at 24 h [16] [µg/mL] | Activity (Pseudomonas aeruginosa [17]) | MBC (Proteus vulgaris [18]) [µg/mL] | MIC (Proteus vulgaris [19]) [µg/mL] | other results |
| --- | --- | --- | --- | --- | --- | --- | --- | --- | --- | --- | --- | --- | --- | --- | --- | --- | --- | --- | --- | --- | --- |
| CCCCCCCCCCCC[N+]12CC[N+](CCC[N+]34CC[N+](CCCCCCCCCCCC)(CC3)CC4)(CC1)CC2 | <100 | <100 | 0.5 | >=99.9% | <100 | 3.1 | 4 | 1 | 1 | <100 | 1 | >=99.9% | 1 | <100 | 0.5 | 1 | 5 | >=99.9% | > 100 | 100 | selectivity ratio at 24 h [20]: 4; Activity (Pseudomonas aeruginosa [21]): <100 CFU/ml; MIC (Staphylococcus aureus [22]): 1 µg/mL; Activity (Pseudomonas aeruginosa [23]): <100 CFU/ml; Activity (Pseudomonas aeruginosa [24]): >=99.9%; Activity (Pseudomonas aeruginosa [25]): >=99.9%; selectivity ratio at 24 h [26]: 22; Activity (Staphylococcus aureus [27]): <100 CFU/ml |
| CCCCCCCCCCCC[N+]12CC[N+](Cc3ccccc3C[N+]34CC[N+](CCCCCCCCCCCC)(CC3)CC4)(CC1)CC2 | <100 | <100 | 0.5 | >=99.9% | <100 | 3.1 | 3 | 1 | 1 | 100 | 1 | ≥ 99.9% | 1 | <100 | 0.5 | 1 | 4 | >=99.9% | > 100 | 100 | selectivity ratio at 24 h [20]: 5; Activity (Pseudomonas aeruginosa [21]): 1300 CFU/ml; MIC (Staphylococcus aureus [22]): 1 µg/mL; Activity (Pseudomonas aeruginosa [23]): <100 CFU/ml; Activity (Pseudomonas aeruginosa [24]): >=99.9%; Activity (Pseudomonas aeruginosa [25]): >=99.9%; selectivity ratio at 24 h [26]: 7; Activity (Staphylococcus aureus [27]): <100 CFU/ml |

Reference: ChEMBL document CHEMBL4715780, “Biological evaluation of tetracationic compounds based on two 1,4-diazabicyclo[2.2.2]octane moieties connected by different linkers” (Bioorg Med Chem, 2016)
